Data from ChEMBL document CHEMBL4732196, “Structural optimization towards promising β-methyl-4-acrylamido quinoline derivatives as PI3K/mTOR dual inhibitors for anti-cancer therapy: The in vitro and in vivo biological evaluation” (Eur J Med Chem, 2021).
Active and inactive are the calls of the source. The rule behind the calls is not given here.

Assays:
[1] = target: Cyclin-G-associated kinase (Homo sapiens) (UniProt O14976); experiment: Inhibition of human partial length GAK (G13 to Y338 residues) expressed in bacterial expression system assessed as residual activity at 10 uM by kinome scan method relative to control
How it was run: (§1)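 KINOMEscan binding assay, test compound at 10 μM against a 52-kinase panel. % Ctrl = (compound signal − positive control signal)/(negative control signal − positive control signal) × 100, with DMSO as negative control (100%) and a positive control (0%).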

[2] = target: Activin receptor type-2A (Homo sapiens) (UniProt P27037); experiment: Inhibition of human partial length ACVR2A (V171 to T499 residues) expressed in bacterial system assessed as residual activity at 10 uM by kinome scan method relative to control; how it was run: as §1
[3] = target: Cyclin-dependent kinase-like 1 (Homo sapiens) (UniProt Q00532); experiment: Inhibition of human partial length CDKL1 (M1 to I358 residues) expressed in bacterial system assessed as residual activity at 10 uM by kinome scan method relative to control; how it was run: as §1
[4] = target: Mitogen-activated protein kinase kinase kinase 4 (Homo sapiens) (UniProt Q9Y6R4); experiment: Inhibition of human partial length MAP3K4 (G1319 to E1608 residues) expressed in bacterial expression system assessed as residual activity at 10 uM by kinome scan method relative to control; how it was run: as §1
[5] = test system: U87; experiment: Inhibition of PI3K in human U87MG cells assessed as suppression of phosphorylation of AKT at Ser473 residue at 25 nM after 3 hrs by Western blot analysis; assay type: cell-based
How it was run: (§2)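 U87MG cells seeded at 1×10^6 per well, incubated overnight at 37 °C, 5% CO₂, then treated at various concentrations for 3 h at 37 °C. Western blot for phospho-Akt (Ser473, Thr308), phospho-S6 (Ser235/236) and phospho-4E-BP1 (Thr37/46), with GAPDH as internal control. Bands quantified as mean ± SD, n = 3 biological replicates, versus untreated cells.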

[6] = target: Phosphatidylinositol 4-kinase beta (Homo sapiens) (UniProt Q9UBF8); experiment: Inhibition of human partial length PIK4CB (M1 to M828 residues) expressed in mammalian expression system assessed as residual activity at 10 uM by kinome scan method relative to control
How it was run: (§3)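 KINOMEscan competitive binding screen at 10 μM test compound against a 52-kinase panel. Output is % Ctrl = (test signal − positive control signal)/(negative control signal − positive control signal) × 100. DMSO is the negative control (100%) and the positive control is set to 0%.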

[7] = target: Serine/threonine-protein kinase/endoribonuclease IRE1 (Homo sapiens) (UniProt O75460); experiment: Inhibition of human partial length ERN1 (S551 to E852 residues) expressed in mammalian expression system assessed as residual activity at 10 uM by kinome scan method relative to control; how it was run: as §1
[8] = test system: U87; experiment: Inhibition of PI3K in human U87MG cells assessed as suppression of phosphorylation of AKT at Thr308 residue at 25 nM after 3 hrs by Western blot analysis; assay type: cell-based; how it was run: as §2
[9] = Half life in Sprague-Dawley rat at 5 mg/kg, po; assay type: ADME, organism-based; conditions: in vivo
How it was run: (§4)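 Male Sprague-Dawley rats (n = 3) given a single oral gavage of 5 mg/kg as a homogeneous opaque suspension in 0.5% methylcellulose; plasma concentration-time curves used to derive mean PK parameters.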

[10] = target: Phosphatidylinositol 4,5-bisphosphate 3-kinase catalytic subunit alpha isoform (Homo sapiens, UniProt P42336); experiment: Inhibition of recombinant human PI3Kalpha using PIP2 as substrate incubated for 1 hr by kinase-glo luminescent assay
[11] = target: Phosphatidylinositol 4,5-bisphosphate 3-kinase catalytic subunit gamma isoform (Homo sapiens, UniProt P48736); experiment: Inhibition of human partial length PIK3CG (S144 to A1102 residues) expressed in mammalian expression system assessed as residual activity at 10 uM by kinome scan method relative to control; how it was run: as §3
[12] = AUC(0 to infinity) in Sprague-Dawley rat at 5 mg/kg, po; assay type: ADME, organism-based; parameters: time infinity, route oral, dose 5 mg/kg; conditions: in vivo; how it was run: as §4
[13] = target: Cyclin-dependent kinase 19 (Homo sapiens) (UniProt Q9BWU1); experiment: Inhibition of human partial length CDK11 (M1 to N360 residues) expressed in bacterial system assessed as residual activity at 10 uM by kinome scan method relative to control; how it was run: as §1
[14] = target: Serine/threonine-protein kinase mTOR (Homo sapiens, UniProt P42345); experiment: Inhibition of human partial length mTOR (L1382 to W2549 residues) expressed in mammalian expression system assessed as residual activity at 10 uM by kinome scan method relative to control; how it was run: as §3
[15] = target: Casein kinase I isoform alpha-like (Homo sapiens) (UniProt Q8N752); experiment: Inhibition of human partial length CSNK1A1L (M1 to N337 residues) expressed in bacterial expression system assessed as residual activity at 10 uM by kinome scan method relative to control; how it was run: as §1
[16] = target: Serine/threonine-protein kinase Nek10 (Homo sapiens) (UniProt Q6ZWH5); experiment: Inhibition of human partial length NEK10 (L488 to R809 residues) expressed in mammalian expression system assessed as residual activity at 10 uM by kinome scan method relative to control; how it was run: as §1
[17] = target: Serine/threonine-protein kinase 32A (Homo sapiens) (UniProt Q8WU08); experiment: Inhibition of human full length YANK1 (M1 to L396 residues) expressed in mammalian expression system assessed as residual activity at 10 uM by kinome scan method relative to control; how it was run: as §1
[18] = target: Mitogen-activated protein kinase 4 (Homo sapiens) (UniProt P31152); experiment: Inhibition of human partial length ERK4 (M1 to L365 residues) expressed in mammalian expression system assessed as residual activity at 10 uM by kinome scan method relative to control; how it was run: as §1
[19] = target: Cyclin-dependent kinase 14 (Homo sapiens) (UniProt O94921); experiment: Inhibition of human full length PFTK1 (M1 to H451 residues) expressed in bacterial expression system assessed as residual activity at 10 uM by kinome scan method relative to control; how it was run: as §1
[20] = target: Cyclin-dependent kinase 18 (Homo sapiens) (UniProt Q07002); experiment: Inhibition of human full length PCTK3 (M3 to F474 residues) expressed in bacterial expression system assessed as residual activity at 10 uM by kinome scan method relative to control; how it was run: as §1
[21] = target: Phosphatidylinositol 4-phosphate 3-kinase C2 domain-containing subunit beta (Homo sapiens) (UniProt O00750); experiment: Inhibition of human partial length PIK3C2B (M1 to L1634 residues) expressed in bacterial expression system assessed as residual activity at 10 uM by kinome scan method relative to control; how it was run: as §1
[22] = target: Serine/threonine-protein kinase TNNI3K (Homo sapiens) (UniProt Q59H18); experiment: Inhibition of human full length TNNI3K (M1 to S835 residues) expressed in bacterial expression system assessed as residual activity at 10 uM by kinome scan method relative to control; how it was run: as §1
[23] = target: Phosphatidylinositol 4,5-bisphosphate 3-kinase catalytic subunit beta isoform (Homo sapiens, UniProt P42338); experiment: Inhibition of human partial length PIK3CB (P118 to S1070 residues) expressed in mammalian expression system assessed as residual activity at 10 uM by kinome scan method relative to control; how it was run: as §3

Sequence of Casein kinase I isoform alpha-like (Homo sapiens) (Q8N752 whole entry, the tested form may be a part, canonical isoform): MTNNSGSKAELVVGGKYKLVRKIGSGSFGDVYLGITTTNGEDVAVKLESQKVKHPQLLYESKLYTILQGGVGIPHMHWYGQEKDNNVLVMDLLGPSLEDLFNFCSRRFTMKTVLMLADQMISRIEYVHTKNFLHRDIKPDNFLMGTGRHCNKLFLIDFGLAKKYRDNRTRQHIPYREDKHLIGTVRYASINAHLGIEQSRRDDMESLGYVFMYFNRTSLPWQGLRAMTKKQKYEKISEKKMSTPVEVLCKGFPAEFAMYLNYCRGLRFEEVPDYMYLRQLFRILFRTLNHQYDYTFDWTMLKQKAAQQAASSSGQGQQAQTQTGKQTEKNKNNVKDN
Sequence of Phosphatidylinositol 4,5-bisphosphate 3-kinase catalytic subunit alpha isoform (P42336 whole entry, the tested form may be a part, canonical isoform): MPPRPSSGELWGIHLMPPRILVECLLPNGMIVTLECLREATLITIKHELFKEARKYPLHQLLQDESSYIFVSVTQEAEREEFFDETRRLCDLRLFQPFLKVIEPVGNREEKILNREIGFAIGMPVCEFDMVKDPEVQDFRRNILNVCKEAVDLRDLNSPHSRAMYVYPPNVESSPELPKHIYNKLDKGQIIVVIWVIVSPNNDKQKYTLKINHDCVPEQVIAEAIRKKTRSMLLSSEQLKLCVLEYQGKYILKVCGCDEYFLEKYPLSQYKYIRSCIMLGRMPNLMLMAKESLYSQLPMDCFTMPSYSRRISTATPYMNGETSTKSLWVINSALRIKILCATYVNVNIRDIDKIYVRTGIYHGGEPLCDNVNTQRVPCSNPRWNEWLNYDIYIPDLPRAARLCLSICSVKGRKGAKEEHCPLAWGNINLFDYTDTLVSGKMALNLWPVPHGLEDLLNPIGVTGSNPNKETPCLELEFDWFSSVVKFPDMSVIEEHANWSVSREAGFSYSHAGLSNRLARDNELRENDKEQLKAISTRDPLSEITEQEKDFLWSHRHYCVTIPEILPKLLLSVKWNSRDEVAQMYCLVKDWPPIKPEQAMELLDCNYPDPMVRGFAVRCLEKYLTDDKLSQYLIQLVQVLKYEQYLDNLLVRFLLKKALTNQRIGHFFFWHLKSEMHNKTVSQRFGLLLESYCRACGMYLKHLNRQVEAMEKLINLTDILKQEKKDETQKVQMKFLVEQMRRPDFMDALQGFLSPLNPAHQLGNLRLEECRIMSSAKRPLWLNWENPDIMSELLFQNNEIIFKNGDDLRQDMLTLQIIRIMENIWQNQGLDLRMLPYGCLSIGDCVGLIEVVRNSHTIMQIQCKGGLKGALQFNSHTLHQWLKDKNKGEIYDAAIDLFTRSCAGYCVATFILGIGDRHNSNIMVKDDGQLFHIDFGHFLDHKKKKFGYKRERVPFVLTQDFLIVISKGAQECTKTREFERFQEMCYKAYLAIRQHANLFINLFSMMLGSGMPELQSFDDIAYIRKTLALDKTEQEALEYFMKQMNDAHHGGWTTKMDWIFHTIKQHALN
Sequence of Mitogen-activated protein kinase kinase kinase 4 (Homo sapiens) (Q9Y6R4 whole entry, the tested form may be a part): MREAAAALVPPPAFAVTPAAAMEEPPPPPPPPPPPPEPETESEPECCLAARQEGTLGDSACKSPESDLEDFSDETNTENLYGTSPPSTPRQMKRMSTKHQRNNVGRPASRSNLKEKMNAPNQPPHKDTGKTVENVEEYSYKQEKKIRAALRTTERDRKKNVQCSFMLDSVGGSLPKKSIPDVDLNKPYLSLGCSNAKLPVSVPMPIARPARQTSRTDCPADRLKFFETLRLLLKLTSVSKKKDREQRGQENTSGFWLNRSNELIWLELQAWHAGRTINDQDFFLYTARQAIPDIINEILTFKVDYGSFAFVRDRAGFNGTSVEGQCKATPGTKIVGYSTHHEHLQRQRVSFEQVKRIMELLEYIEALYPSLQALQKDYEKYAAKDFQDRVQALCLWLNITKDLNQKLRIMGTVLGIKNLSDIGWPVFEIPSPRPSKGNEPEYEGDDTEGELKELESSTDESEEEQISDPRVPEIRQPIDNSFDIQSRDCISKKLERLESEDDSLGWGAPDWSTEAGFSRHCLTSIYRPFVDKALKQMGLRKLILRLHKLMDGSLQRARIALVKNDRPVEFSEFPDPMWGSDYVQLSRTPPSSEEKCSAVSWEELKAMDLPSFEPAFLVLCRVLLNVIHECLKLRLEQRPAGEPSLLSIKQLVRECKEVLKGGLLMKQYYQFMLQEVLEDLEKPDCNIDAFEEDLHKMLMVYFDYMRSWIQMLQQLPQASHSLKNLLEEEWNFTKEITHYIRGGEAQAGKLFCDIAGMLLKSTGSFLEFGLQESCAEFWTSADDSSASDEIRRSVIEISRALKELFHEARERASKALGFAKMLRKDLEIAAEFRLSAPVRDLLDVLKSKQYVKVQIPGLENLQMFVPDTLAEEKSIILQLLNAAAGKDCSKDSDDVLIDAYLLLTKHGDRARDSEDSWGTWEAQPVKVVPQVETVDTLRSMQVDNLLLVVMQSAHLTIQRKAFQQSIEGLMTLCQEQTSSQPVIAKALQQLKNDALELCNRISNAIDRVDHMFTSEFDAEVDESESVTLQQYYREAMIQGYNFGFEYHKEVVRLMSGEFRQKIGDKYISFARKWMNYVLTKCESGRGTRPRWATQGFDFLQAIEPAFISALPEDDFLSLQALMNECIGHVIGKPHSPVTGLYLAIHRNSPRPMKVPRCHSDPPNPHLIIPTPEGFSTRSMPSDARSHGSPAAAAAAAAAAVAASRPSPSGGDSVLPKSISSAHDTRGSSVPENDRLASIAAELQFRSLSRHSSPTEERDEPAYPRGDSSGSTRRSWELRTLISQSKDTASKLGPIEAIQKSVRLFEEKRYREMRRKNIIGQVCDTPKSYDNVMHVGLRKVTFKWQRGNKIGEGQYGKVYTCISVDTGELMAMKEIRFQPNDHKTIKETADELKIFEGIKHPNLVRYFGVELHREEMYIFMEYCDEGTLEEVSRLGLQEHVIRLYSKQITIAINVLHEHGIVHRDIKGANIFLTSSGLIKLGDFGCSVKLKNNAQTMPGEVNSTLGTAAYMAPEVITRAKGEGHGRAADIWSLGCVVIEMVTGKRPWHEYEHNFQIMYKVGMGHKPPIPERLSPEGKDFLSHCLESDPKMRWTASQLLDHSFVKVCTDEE
Sequence of Cyclin-dependent kinase-like 1 (Homo sapiens) (Q00532 whole entry, the tested form may be a part): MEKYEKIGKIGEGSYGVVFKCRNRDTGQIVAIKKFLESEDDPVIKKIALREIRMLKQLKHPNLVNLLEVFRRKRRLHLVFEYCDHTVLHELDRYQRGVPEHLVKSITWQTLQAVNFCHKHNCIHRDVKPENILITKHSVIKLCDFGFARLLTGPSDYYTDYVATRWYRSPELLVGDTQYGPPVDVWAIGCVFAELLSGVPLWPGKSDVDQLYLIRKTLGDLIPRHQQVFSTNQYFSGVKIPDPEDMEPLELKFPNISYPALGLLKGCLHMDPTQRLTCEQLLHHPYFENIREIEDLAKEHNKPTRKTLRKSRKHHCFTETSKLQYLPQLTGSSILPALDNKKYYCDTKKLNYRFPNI
Sequence of Mitogen-activated protein kinase 4 (Homo sapiens) (P31152 whole entry, the tested form may be a part): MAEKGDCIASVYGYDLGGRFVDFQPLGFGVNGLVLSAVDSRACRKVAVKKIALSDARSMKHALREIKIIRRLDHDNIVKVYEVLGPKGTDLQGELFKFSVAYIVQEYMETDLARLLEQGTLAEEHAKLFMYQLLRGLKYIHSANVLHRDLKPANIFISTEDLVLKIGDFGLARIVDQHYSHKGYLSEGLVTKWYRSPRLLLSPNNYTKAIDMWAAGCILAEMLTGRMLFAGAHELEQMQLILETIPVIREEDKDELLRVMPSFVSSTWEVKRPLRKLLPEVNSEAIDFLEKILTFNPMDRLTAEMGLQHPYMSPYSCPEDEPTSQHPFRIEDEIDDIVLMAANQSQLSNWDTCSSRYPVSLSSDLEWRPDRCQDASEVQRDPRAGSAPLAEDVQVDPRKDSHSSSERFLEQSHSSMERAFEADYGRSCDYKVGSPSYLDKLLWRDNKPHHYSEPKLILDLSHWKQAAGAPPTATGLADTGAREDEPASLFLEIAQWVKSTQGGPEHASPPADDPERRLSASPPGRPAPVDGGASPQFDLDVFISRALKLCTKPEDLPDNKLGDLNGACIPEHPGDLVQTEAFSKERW
Sequence of Cyclin-dependent kinase 19 (Homo sapiens) (Q9BWU1 whole entry, the tested form may be a part): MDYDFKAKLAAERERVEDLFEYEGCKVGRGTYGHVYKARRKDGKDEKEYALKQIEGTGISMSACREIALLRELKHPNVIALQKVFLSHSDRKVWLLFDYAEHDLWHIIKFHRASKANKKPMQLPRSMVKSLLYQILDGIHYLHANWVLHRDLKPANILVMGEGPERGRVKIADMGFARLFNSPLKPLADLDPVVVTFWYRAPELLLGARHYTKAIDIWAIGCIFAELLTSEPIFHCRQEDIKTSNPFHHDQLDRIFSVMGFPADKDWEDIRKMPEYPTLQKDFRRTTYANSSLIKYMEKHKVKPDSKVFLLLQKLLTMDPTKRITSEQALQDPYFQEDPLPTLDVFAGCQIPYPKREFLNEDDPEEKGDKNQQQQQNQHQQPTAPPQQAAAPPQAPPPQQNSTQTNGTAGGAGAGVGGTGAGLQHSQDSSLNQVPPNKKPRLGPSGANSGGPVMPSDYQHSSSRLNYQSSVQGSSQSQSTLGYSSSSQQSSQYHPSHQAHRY
Sequence of Cyclin-dependent kinase 18 (Homo sapiens) (Q07002 whole entry, the tested form may be a part): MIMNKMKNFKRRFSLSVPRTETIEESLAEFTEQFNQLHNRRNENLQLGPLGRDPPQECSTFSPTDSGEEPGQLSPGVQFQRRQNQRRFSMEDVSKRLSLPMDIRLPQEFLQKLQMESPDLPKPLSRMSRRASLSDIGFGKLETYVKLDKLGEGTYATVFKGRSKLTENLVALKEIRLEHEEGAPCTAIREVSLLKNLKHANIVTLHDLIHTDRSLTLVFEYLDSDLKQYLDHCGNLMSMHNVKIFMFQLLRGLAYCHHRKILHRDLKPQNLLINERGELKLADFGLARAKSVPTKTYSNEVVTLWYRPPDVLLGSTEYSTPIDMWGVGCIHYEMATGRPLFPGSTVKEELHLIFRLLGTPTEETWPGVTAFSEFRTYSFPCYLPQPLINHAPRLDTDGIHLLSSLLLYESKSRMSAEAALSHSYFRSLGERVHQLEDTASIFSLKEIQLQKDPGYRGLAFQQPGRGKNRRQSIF

Activity [1]: 22%
Activity [2]: 100%
Activity [3]: 82%
Activity [4]: 92%
Activity [6]: 0.55%
Activity [7]: 54%
half-life [9]: 1.85 h
IC50 [10]: 0.8 nM
Activity [11]: 0%
AUC(0-inf) [12]: 1450 ng·h/mL
Activity [13]: 95%
Activity [14]: 0%
Activity [15]: 84%
Activity [16]: 61%
Activity [17]: 84%
Activity [18]: 100%
Activity [19]: 78%
Activity [20]: 78%
Activity [21]: 0%
Activity [22]: 87%
Activity [23]: 0%
Compound: COc1ncc(-c2ccc3nccc(/C(C)=C/C(=O)N4CCN(C)CC4)c3c2)cc1NS(=O)(=O)c1ccc(F)cc1F
inhibition [5]: Active
inhibition [8]: Active
